High-throughput results: PubChem BioAssay, several laboratories
Hep lipid drop: inhibitors of hepatocyte lipid droplet formation, primary screen, imaging, high-throughput imaging, BODIPY stain | AID 1656, 2009 | AML12 mouse hepatocytes, oleate lipid droplets | actives 0.4% (n = 240,000) | inhibition, % at 6.5 µM;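 active = lipid droplet intensity inhibited by at least 50%, with more than 500 cells counted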
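Assay system: AML12 hepatocytes (mouse); Probe or stimulus: oleic acid at 100 µM to induce lipid droplet formation; Dosing: compound at 6.5 µM only; Schedule: compound with oleate, overnight; Detection: fluorescence imaging, 20x objective, two fields per well; Measure: % inhibition of lipid droplet signal.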
m5-HT2A agonist: mouse Htr2a agonists via beta-arrestin recruitment, primary screen, cell-based, luminescence; 5-hydroxytryptamine receptor 2A (Mus musculus), P35363; CHO-K1 mHTR2A beta-arrestin complementation; percent of 30 µM serotonin response; activation, % at 7.6 µM; actives 0.66% (n = 360,000); AID 624169, 2012;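 active = activation above a run cutoff, the mean activation of all tested compounds plus 3 SD, cut at about 14% in these data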
Target sequence (P35363 whole entry, looked up): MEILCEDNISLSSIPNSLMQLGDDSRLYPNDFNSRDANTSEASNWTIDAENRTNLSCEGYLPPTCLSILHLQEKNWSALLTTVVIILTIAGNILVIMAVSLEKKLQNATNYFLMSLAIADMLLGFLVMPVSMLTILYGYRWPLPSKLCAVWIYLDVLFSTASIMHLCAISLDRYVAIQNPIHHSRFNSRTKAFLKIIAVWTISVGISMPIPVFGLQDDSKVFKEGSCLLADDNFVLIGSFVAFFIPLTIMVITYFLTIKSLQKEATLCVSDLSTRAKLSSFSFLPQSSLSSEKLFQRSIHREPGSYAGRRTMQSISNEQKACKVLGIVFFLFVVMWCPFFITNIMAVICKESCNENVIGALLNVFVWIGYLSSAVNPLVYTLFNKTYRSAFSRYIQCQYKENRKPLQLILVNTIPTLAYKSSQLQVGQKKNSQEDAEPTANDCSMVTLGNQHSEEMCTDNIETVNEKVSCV
MC4R antagonist: MC4R antagonists of cAMP signaling, primary screen, cell-based, TR-FRET, antagonist arm of biased-ligand search; MC4R-expressing cells, MTII-stimulated cAMP, LANCE TR-FRET; inhibition, % at 6.5 µM; actives 0.48% (n = 360,000); AID 540295, 2011;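 active = inhibition above its plate's cutoff, the mean of tested wells on that plate plus 3 SD, cut at about 29% in these data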
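Assay system: U2OS-MC4R stable cell line; Also added: Melanotan II; Technique: Eu-cAMP/anti-cAMP TR-FRET, emission 671 nm; Times: 30-min compound, 1-h challenge, 1-h detection, room temperature.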
NTR1 agonist: agonists of human NTR1, primary screen, imaging, U2OS cells, beta-arrestin-GFP, high content; Neurotensin receptor type 1 (Homo sapiens), P30989; NTR1-U2OS beta-arrestin-GFP spot imaging, agonist mode; activation, % at 20 µM; actives 0.17% (n = 330,000); AID 493036, 2011;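 active = activation at or above 40% of the spot to cytoplasm intensity ratio, with at least 20 cells analyzed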
MC4R barr agon: MC4R agonists recruiting beta-arrestin, primary screen, cell-based, luminescence, agonist arm of biased-ligand search; AID 540308, 2011; activation, % at 8.9 µM; actives 0.98% (n = 360,000); U2OS MC4R beta-arrestin complementation; percent of melanotan II response, DMSO zero;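 active = activation above a per-plate cutoff, the mean activation of sample wells on that plate plus 3 SD, cut at about 8% in these data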
PREPL inh: PREPL enzyme inhibitors, primary screen, biochemical, fluorescence polarization | Prolyl endopeptidase-like (Homo sapiens), Q4J6C6 | recombinant PREPL, fluorescence polarization activity-based probe | inhibition, % at 5.96 µM | actives 0.68% (n = 320,000)
PREPL confirm: human PREPL enzyme inhibitors, confirmation, biochemical, fluorescence polarization. shares compounds with PREPL inh. recombinant PREPL, fluorescence polarization activity probe. inhibition, % at 5.96 µM. actives 67% (n = 2,000)
Hits are given with their value; - = inactive; . = no result shown. Shown are actives, neighbours in structure and some others; about 2.7% of the full set was active somewhere. Cut-off read from the data, not from the text of the source, unless noted: active = inhibition above about 43%; inactive = the rest.

SMILES	Hep lipid drop	m5-HT2A agonist	MC4R antagonist	NTR1 agonist	MC4R barr agon	PREPL inh	PREPL confirm
NC(=O)C1CCN(C(=O)CCNS(=O)(=O)c2ccccc2F)CC1	.	-	-	-	-	-	.
CCOc1cc(/C=C2/SC(=S)NC2=O)ccc1OC(=O)c1ccco1	-	-	-	-	-	66.4	67.1
CCc1ccccc1OCC(=O)Nc1cccc(S(=O)(=O)NC2=NCCC2)c1	.	-	-	-	-	-	.
CCOC(=O)[C@H]1[C@H]2COc3cc(OC)ccc3[C@@H]2N2C(=O)c3c(C)cc(C)cc3NC(=O)[C@@]12C	.	-	-	-	-	-	.
CC(C)(C)[C@H]1C=C(C(=O)N2CCN(Cc3ccc4c(c3)OCO4)CC2)O[C@@H](OCCCCO)C1	-	-	-	-	-	44	-
O=C(Cn1c(O)c(/C=C2\C=Nc3ccc(Br)cc32)sc1=O)N1CCCC1	-	-	-	-	-	43	-
CCc1ccc(CNc2ccc3c(c2)ncn3C(C)(C)C)cc1	-	-	-	-	-	47.5	50.3
Cc1cc(N2CCOCC2)nc2ccc(NC(=O)CCC(=O)N3CCN(c4ccc(F)cc4)CC3)cc12	-	-	-	-	-	43.5	-
Cc1cc(N2CCN(C)CC2)nc2ccc(NC(=S)N3CCCCC3)cc12	-	-	-	.	-	.	.
COC(=O)C1=C(NC(=O)COc2ccc3ccccc3c2)CCS1	-	-	-	-	-	58	-
COc1ccc2[nH]c3nc(SCc4nnc(-c5ccc(C)cc5)o4)nnc3c2c1	-	-	-	-	-	-	.
CCOC(=O)C1(C)CCCCCN1C(=O)c1snnc1C (configuration not stated)	.	-	-	.	-	.	.
Cc1c(CCC(=O)NCCCn2ccnc2)c(=O)oc2c(C)c3oc4c(c3cc12)CCCC4	-	-	-	-	-	49	-
CCCC(=O)N1CCC1(C)C(=O)Nc1cccc(OC(C)C)c1 (configuration not stated)	.	-	-	.	-	.	.
Cn1c(=O)cc2c3c(c(N4CCCCC4)ccc31)C(=O)c1ccccc1-2	-	-	-	-	-	55	57
CCO[C@H]1OC(C(=O)N2CCN(Cc3ccc4c(c3)OCO4)CC2)=C[C@@H](c2ccc(Br)cc2)[C@@H]1CCCO	-	-	-	-	-	47	44
CCCC(c1nnnn1CC1CCCO1)N1CCN(c2nc3ccccc3s2)CC1 (configuration not stated)	-	-	-	-	-	-	.
COc1ccc(/C=C/C(=O)Nc2cccc(N3CCOCC3)c2)cc1OC	-	-	-	-	-	-	.
Cc1cccc(OC(C)C(=O)Nc2ccc(N3CCCCC3)cc2)c1 (configuration not stated)	.	-	-	-	-	44.0	44.2
C(=N\Nc1nc2ccccc2[nH]1)/c1cccc2nccnc12	-	-	-	-	-	-	.
Cn1c(=O)c(NCCO)c2c3c(cccc31)C(=O)c1ccccc1-2	-	-	-	-	-	90	103
N=C1/C(=C\c2ccc(OC(=O)c3ccco3)cc2)C(=O)N=C2SC=NN12	-	-	-	.	-	.	.
N#Cc1cc([N+](=O)[O-])ccc1N1CCN(c2ccccc2O)CC1	-	-	-	-	-	53	48
CC1CC(=O)c2c(cc3c(-c4c(O)cc(O)c5c(O)c6c(cc45)OC(C)CC6=O)c(O)cc(O)c3c2O)O1 (configuration not stated)	-	-	65.2	-	-	77.2	-
C[N+](C)(C)c1ccc(/C=N/Nc2nc(Cl)c(C#N)c(Cl)c2Cl)cc1	-	-	-	.	-	55.9	-
